In brackets after ≈: the same amount, converted by molar mass. Activity calls are given as the source filed them. The calls are words filed in the database; no cut-off is given here.
How the values were obtained:
[1] = tested on: Staphylococcus aureus; test: Antibiotic activity against methicillin-resistant Staphylococcus aureus MN8-USA200 assessed as inhibition of bacterial growth incubated for 16 hrs by microtiter broth dilution method; type: functional
Summary of the method: (§1)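 Microtiter broth dilution assay in liquid medium, run alongside MBC determination, against a Gram-positive panel; the MIC was read as growth inhibition.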

[2] = tested on: Pseudomonas aeruginosa; test: Antibiotic activity against Pseudomonas aeruginosa PA01 assessed as inhibition of bacterial growth incubated for 16 hrs by microtiter broth dilution method; type: functional
[3] = tested on: Staphylococcus aureus; test: Antibiotic activity against methicillin-resistant Staphylococcus aureus MW2-USA400 assessed as inhibition of bacterial growth incubated for 16 hrs by microtiter broth dilution method; type: functional; summary of the method: as §1
[4] = tested on: Staphylococcus aureus; test: Antibiotic activity against methicillin-resistant Staphylococcus aureus IA116-USA100 assessed as inhibition of bacterial growth incubated for 16 hrs by microtiter broth dilution method; type: functional; summary of the method: as §1
[5] = tested on: Enterococcus faecalis; test: Bacteriostatic activity against vancomycin resistant Enterococcus faecalis NJ3 assessed as inhibition of bacterial growth by microtiter broth dilution method; type: functional, organism-based
[6] = tested on: Staphylococcus aureus; test: Bacteriostatic activity against methicillin-resistant Staphylococcus aureus MN8-USA200 assessed as inhibition of bacterial growth by microtiter broth dilution method; type: functional, organism-based
[7] = tested on: Pseudomonas aeruginosa; test: Bacteriostatic activity against Pseudomonas aeruginosa PA01 assessed as inhibition of bacterial growth by microtiter broth dilution method; type: functional, organism-based
[8] = tested on: Staphylococcus aureus; test: Bacteriostatic activity against methicillin-resistant Staphylococcus aureus MW2-USA400 assessed as inhibition of bacterial growth by microtiter broth dilution method; type: functional, organism-based
[9] = tested on: Staphylococcus aureus; test: Bacteriostatic activity against methicillin-resistant Staphylococcus aureus IA116-USA100 assessed as inhibition of bacterial growth by microtiter broth dilution method; type: functional, organism-based
[10] = tested on: Staphylococcus aureus; test: Bacteriostatic activity against methicillin-resistant Staphylococcus aureus LAC-Fitz-USA300 assessed as inhibition of bacterial growth by microtiter broth dilution method; type: functional, organism-based
[11] = tested on: Staphylococcus aureus; test: Antibiotic activity against methicillin-resistant Staphylococcus aureus LAC-Fitz-USA300 assessed as inhibition of bacterial growth incubated for 16 hrs by microtiter broth dilution method; type: functional; summary of the method: as §1
[12] = tested on: Enterococcus faecalis; test: Antibiotic activity against vancomycin resistant Enterococcus faecalis NJ3 assessed as inhibition of bacterial growth incubated for 16 hrs by microtiter broth dilution method; type: functional; summary of the method: as §1
[13] = tested on: Staphylococcus aureus; test: Inhibition of ClpX/ClpP activity in methicillin-resistant Staphylococcus aureus USA300 assessed as increase in urease activation incubated of overnight by phenol red dye based microplate reader analysis
Summary of the method: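 Cell-based ClpXP readout in MRSA USA300 grown in Christensen's urea medium with phenol red indicator. ClpXP inhibition raises urease activity, which hydrolyses urea and releases ammonia, and the rising pH turns the medium from yellow to red. Minimum effective concentration (MEC) was taken as the lowest level that raised urease activity above background.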

[14] = Inhibition of C-terminal His tagged Bacillus subtilis ClpY/ClpQ expressed in Escherichia coli BL21 (DE3) using Cbz-Gly-Gly-Leu-AMC as peptide substrate by Cheng-prusoff equation analysis
Summary of the method: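 Recombinant purified B. subtilis ClpYQ was used for inhibition kinetics. Peptide hydrolysis of the fluorogenic substrate Cbz-GGL-AMC at 100 μM was followed over a range of compound concentrations to give a dose-response curve.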

[15] = Toxicity in sheep RBC assessed as induction of hemolysis at 200 uM and measured after 1 hr relative to control; type: cell-based, Ovis aries, Erythrocyte; settings: sheep red blood cells, read-out: Activity
Summary of the method: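 Hemolytic activity was measured as percent lysis of sheep erythrocytes, with compound tested up to 200 μM.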

[16] = tested on: Escherichia coli; test: Antibiotic activity against Escherichia coli with delta.tolC mutation assessed as inhibition of bacterial growth by microtiter broth dilution method; type: functional, organism-based
[17] = Cytotoxicity against human A549 cells assessed as number of viable cells at 100 uM incubated for 24 hrs by calcein-AM and ethidium homodimer-1 staining based flow cytometry; type: toxicity, cell-based; settings: read-out: Activity
Summary of the method: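 A549 human lung epithelial carcinoma cells were incubated with compound at up to 100 μM and stained with calcein-AM and ethidium homodimer-1. Viable and dead fractions were determined by confocal microscopy and flow cytometry, against a vehicle control.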

[18] = tested on: Staphylococcus aureus; test: Antibiotic activity against methicillin-resistant Staphylococcus aureus USA300 assessed as inhibition of bacterial growth incubated for 16 hrs in presence of BSA by microtiter broth dilution method; type: functional
Summary of the method: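 MIC by microtiter broth dilution against MRSA USA300, with bovine serum albumin added to the medium to assess the effect of protein binding.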

SMILES	MIC [1]	MIC [2]	MIC [3]	MIC [4]	Activity [5]	Activity [6]	Activity [7]	Activity [8]	Activity [9]	Activity [10]	MIC [11]	MIC [12]	MEC [13]	Ki [14]	hemolysis at 1 h, 200 µM [15]	Activity [16]	viability at 24 h, 100 µM [17]	MIC [18]
CCCCCCc1c(O)c(Cl)cc2c1OC1(C2=O)C(Cl)=C(Cl)C(=O)N1Cc1ccccc1 (stereo unspecified)	1 µg/mL (≈ 2.02 µM)	> 32 µg/mL	2 µg/mL (≈ 4.04 µM)	1 µg/mL (≈ 2.02 µM)	Active	Active	Active	Active	Active	Active	1 µg/mL (≈ 2.02 µM)	2 µg/mL (≈ 4.04 µM)	0.25 µg/mL	580 nM				
Cc1c(O)c(Cl)cc2c1OC1(C2=O)C(Cl)=C(Cl)C(=O)N1C (stereo unspecified)	> 32 µg/mL	> 32 µg/mL	> 32 µg/mL	> 32 µg/mL	Active	Active	Active	Active	Active	Active	> 32 µg/mL	> 32 µg/mL						
CCCCCCc1c(O)c(Cl)cc2c1OC1(C2=O)C(Cl)=C(Cl)C(=O)N1Cc1ccc(C)cc1 (stereo unspecified)	0.5 µg/mL (≈ 0.983 µM)	> 32 µg/mL	0.5 µg/mL (≈ 0.983 µM)	1 µg/mL (≈ 1.97 µM)	Active	Active	Active	Active	Active	Active	0.5 µg/mL (≈ 0.983 µM)	1 µg/mL (≈ 1.97 µM)	0.25 µg/mL	150 nM				
CCCCCCc1c(O)c(Cl)cc2c1OC1(C2=O)C(Cl)=C(Cl)C(=O)N1C (stereo unspecified)	4 µg/mL (≈ 9.55 µM)	> 32 µg/mL	4 µg/mL (≈ 9.55 µM)	4 µg/mL (≈ 9.55 µM)	Active	Active	Active	Active	Active	Active	4 µg/mL (≈ 9.55 µM)	8 µg/mL (≈ 19.1 µM)	1 µg/mL	3200 nM	< 15%	Active	> 95%	> 32 µg/mL
CCCCCCCCCCCCN1C(=O)C(Cl)=C(Cl)C12Oc1c(cc(Cl)c(O)c1CCCCCC)C2=O (stereo unspecified)	16 µg/mL (≈ 27.9 µM)	> 32 µg/mL	8 µg/mL (≈ 14 µM)	8 µg/mL (≈ 14 µM)	Active	Active	Active	Active	Active	Active	16 µg/mL (≈ 27.9 µM)	8 µg/mL (≈ 14 µM)						
C=CCN1C(=O)C(Cl)=C(Cl)C12Oc1c(cc(Cl)c(O)c1CCCCCC)C2=O (stereo unspecified)	4 µg/mL (≈ 8.99 µM)	> 32 µg/mL	4 µg/mL (≈ 8.99 µM)	4 µg/mL (≈ 8.99 µM)	Active	Active	Active	Active	Active	Active	4 µg/mL (≈ 8.99 µM)	8 µg/mL (≈ 18 µM)						
CCCCCCc1c(O)c(Cl)cc2c1OC1(C2=O)C(Cl)=C(Cl)C(=O)N1CCCCCC (stereo unspecified)	1 µg/mL (≈ 2.05 µM)	> 32 µg/mL	1 µg/mL (≈ 2.05 µM)	1 µg/mL (≈ 2.05 µM)	Active	Active	Active	Active	Active	Active	1 µg/mL (≈ 2.05 µM)	2 µg/mL (≈ 4.09 µM)	0.067 µg/mL	1300 nM	< 5%		> 95%	32 µg/mL
CCCCCCc1c(O)c(Cl)cc2c1OC1(C2=O)C(Cl)=C(Cl)C(=O)N1Cc1ccc(C(F)(F)F)cc1 (stereo unspecified)	2 µg/mL (≈ 3.55 µM)	> 32 µg/mL	2 µg/mL (≈ 3.55 µM)	2 µg/mL (≈ 3.55 µM)	Active	Active	Active	Active	Active	Active	2 µg/mL (≈ 3.55 µM)	2 µg/mL (≈ 3.55 µM)	1 µg/mL	570 nM				
Cc1c(O)c(Cl)cc2c1OC1(C2=O)C(Cl)=C(Cl)C(=O)N1Cc1ccccc1 (stereo unspecified)	> 32 µg/mL	> 32 µg/mL	32 µg/mL (≈ 75.4 µM)	> 32 µg/mL	Active	Active	Active	Active	Active	Active	32 µg/mL (≈ 75.4 µM)	> 32 µg/mL						
C=CCN1C(=O)C(Cl)=C(Cl)C12Oc1c(cc(Cl)c(O)c1C)C2=O (stereo unspecified)	> 32 µg/mL	> 32 µg/mL	> 32 µg/mL	> 32 µg/mL	Active	Active	Active	Active	Active	Active	> 32 µg/mL	> 32 µg/mL						
CCCCCCc1c(O)c(Cl)cc2c1OC1(C2=O)C(Cl)=C(Cl)C(=O)N1CCc1ccccc1 (stereo unspecified)	0.5 µg/mL (≈ 0.983 µM)	> 32 µg/mL	0.5 µg/mL (≈ 0.983 µM)	1 µg/mL (≈ 1.97 µM)	Active	Active	Active	Active	Active	Active	0.5 µg/mL (≈ 0.983 µM)	1 µg/mL (≈ 1.97 µM)	0.25 µg/mL	410 nM	< 5%		> 95%	
CCCCCCN1C(=O)C(Cl)=C(Cl)C12Oc1c(cc(Cl)c(O)c1C)C2=O (stereo unspecified)	4 µg/mL (≈ 9.55 µM)	> 32 µg/mL	8 µg/mL (≈ 19.1 µM)	4 µg/mL (≈ 9.55 µM)	Active	Active	Active	Active	Active	Active	4 µg/mL (≈ 9.55 µM)	8 µg/mL (≈ 19.1 µM)						
Cc1c(O)c(Cl)cc2c1OC1(C2=O)C(Cl)=C(Cl)C(=O)N1Cc1ccc(C(F)(F)F)cc1 (stereo unspecified)	16 µg/mL (≈ 32.5 µM)	> 32 µg/mL	16 µg/mL (≈ 32.5 µM)	16 µg/mL (≈ 32.5 µM)	Active	Active	Active	Active	Active	Active	16 µg/mL (≈ 32.5 µM)	32 µg/mL (≈ 65 µM)						
CCCCCCCCCCCCN1C(=O)C(Cl)=C(Cl)C12Oc1c(cc(Cl)c(O)c1C)C2=O (stereo unspecified)	2 µg/mL (≈ 3.98 µM)	> 32 µg/mL	2 µg/mL (≈ 3.98 µM)	2 µg/mL (≈ 3.98 µM)	Active	Active	Active	Active	Active	Active	1 µg/mL (≈ 1.99 µM)	0.5 µg/mL (≈ 0.994 µM)	0.5 µg/mL	1000 nM				

Source: ChEMBL document CHEMBL5104117, “Armeniaspirol analogues with more potent Gram-positive antibiotic activity show enhanced inhibition of the ATP-dependent proteases ClpXP and ClpYQ” (RSC Med Chem, 2022)
